# Measured values published in PubChem BioAssay AID651999 (Sanford-Burnham Center for Chemical Genomics, 2013).
# Values joined by “and” are separate entries in the source; they are usually repeats but may differ in a detail not shown here. Equal values may be shown once. The whole screen tested about 360,000 compounds, of which about 1,400 (0.39%) were called active. The full list was thinned out, with actives kept by preference. A number with no mark means an inactive call.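 How the source made its calls: active means pattern-corrected inhibition above about 35%, with an unprinted fluorescence ratio check between 0.5 and 1.5 (limit read from the data, passing the limit was not always enough); inactive means the rest.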
# Biological target: COP9 signalosome complex subunit 5 (Homo sapiens) (UniProt Q92905)
# Sequence (Q92905 whole entry, looked up, one chain of several): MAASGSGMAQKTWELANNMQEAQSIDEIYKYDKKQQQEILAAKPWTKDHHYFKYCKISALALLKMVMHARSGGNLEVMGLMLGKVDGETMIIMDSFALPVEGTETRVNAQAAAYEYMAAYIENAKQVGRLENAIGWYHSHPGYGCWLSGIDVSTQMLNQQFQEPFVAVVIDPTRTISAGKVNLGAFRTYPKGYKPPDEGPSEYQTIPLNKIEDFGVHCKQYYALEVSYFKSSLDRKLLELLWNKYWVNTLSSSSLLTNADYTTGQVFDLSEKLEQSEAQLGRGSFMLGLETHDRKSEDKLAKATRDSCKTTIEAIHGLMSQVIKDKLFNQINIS
# Experiment: inhibitors of CSN-mediated cullin deneddylation, primary screen, biochemical, fluorescence polarization, uHTS (AID 651999);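 further: 0% = enzyme with substrate and 100% = substrate without enzyme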
# Conditions: Purified CSN, SCF-Nedd8-OG deneddylation, at 12.5 µM, active compounds read high
# Outline: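 Assay system: purified human Csn5 enzyme expressed in HEK293T cells; measure: % inhibition; also added: SCFSkp2-Nedd8OG substrate at 10 nM final; technique: fluorescence polarization; times: reaction 90 min, room temperature; medium: Tris buffer pH 7.5, NaCl, DTT, Tween-20, trehalose, ovalbumin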
row,Compound,inhibition
1,Cc1cc(O)c(Sc2ccccc2)c(=O)o1,0.39%
2,O=C1CSC(c2ccc(Cl)cc2)N1 (stereo not given),-5.2%
3,CCC(C)Cn1c(O)cc2nn(-c3nc4ccccc4s3)c(=O)c-2c1C (stereo not given),35.4% (active)
4,O=C(Nc1ccc(Cl)c(Cl)c1)c1ccccc1NC(=O)C1CC=CCC1C(=O)O (stereo not given),-4.09%
5,CC(C)(C)c1ccc(C(=O)N2CCC(C(=O)N3CCCCC3)CC2)cc1,-2.5%
6,CC(=O)c1nnn(-c2ccc(Cl)cc2C#N)c1C,0.92%
7,C[C@H](CO)N1C[C@H](C)[C@@H](CN(C)C(=O)c2cnccn2)Oc2ncc(Br)cc2C1=O,-0.87%
8,CCCC/C=C/c1cccc2nncn12,-1.69%
9,CCCCC(c1nnnn1CS(=O)(=O)c1ccc(C)cc1)N1CCC(C(N)=O)CC1 (stereo not given),-2.76%
10,COc1cc(C=NC2CCCCC2)ccc1O,4.95%
11,CC(C)C(=O)Nc1oc(-c2ccccc2)cc1C#N,5.77%
12,O=C(NCC1CCCO1)/C(=C/c1ccc(Cl)cc1)NC(=O)c1ccccc1 (stereo not given),-2.86%
13,O=C(CC1SC(N2CCOCC2)=NC1=O)Nc1ccccc1F (stereo not given),-4.57%
14,O=C(O)CC(c1ccccc1F)N1Cc2ccccc2C1=O (stereo not given),-0.99%
15,Cc1ccc(-c2nn(-c3ccccc3)cc2/C=C2\SC(=S)N(CCCCCC(=O)O)C2=O)o1,66.1% (active)
16,O=C(CCN1C(=O)COc2ccccc21)NCCCN1CCN(c2ccc(F)cc2)CC1,-4.53%
17,CC1CCN(S(=O)(=O)c2ccc(S(=O)(=O)NCc3ccco3)cc2)CC1,0.01%
18,Cc1ccc(-c2nnc(C)c(N3CC(C)OC(C)C3)n2)cc1 (stereo not given),4.31%
19,COc1cc(/C=C(\C#N)c2nc3ccccc3[nH]2)ccc1O,73.3% (active)
20,Cc1cc2nc(-c3ccc(F)cc3)c(Cc3ccsc3)n2c(C)c1Br,-4.07%
21,C#CCOCCOCCOCCNc1nc(N2CCN(C(=O)C([C@@H](C)O)n3cc([C@@H](N)CCCCN)nn3)CC2)nc(N2CCN(C(=O)[C@H](CCCCN)n3cc(CN)nn3)CC2)n1 (stereo not given in full),37% (active)
22,CCCCCN(C(=O)CCC(=O)OCC(=O)NCc1ccc(OC)cc1)c1c(N)n(CCCC)c(=O)[nH]c1=O,4.14%
23,COc1ccccc1CNC(=O)CCCNS(=O)(=O)c1cccc2nsnc12,1.39%

row,Compound,inhibition
1,O=C(C(=O)N1CCc2ccccc2C1)c1c[nH]c2ccccc12,3.61%
2,CCOc1cc(CNn2c(C)nnc2SCC(=O)NC(C)(C)C)ccc1OCC(=O)NC(C)(C)C,2.06%
3,CC(=O)N1CCN(S(=O)(=O)c2c(F)cc(F)c(Cl)c2F)CC1,-5.22%
4,CC(=O)NCCn1c(SCC(=O)Nc2ccc(C)cc2)nc2ccccc2c1=O,-2.03%
5,CCN(CC(=O)Nc1ccc2c(c1)OCCO2)Cc1cc(=O)oc2cc(C)c(C)cc12,4.55%
6,CN(C(=O)COc1nnc(-c2cccs2)c(-c2cccs2)n1)c1ccccc1,4.69%
7,CS(=O)(=O)c1ccc(-c2nnn(CC(=O)Nc3ccc4c(c3)OCCO4)n2)cc1,0.36%
8,CN(C)N=Nc1ccc2nc[nH]c2c1,-1.48%
9,O=C(CSc1nc2ccccc2c(=O)[nH]1)Nc1nc(-c2ccc(Br)cc2)cs1,55.8% (active)
10,O=C(CN1C(=O)CCS(=O)(=O)c2ccccc21)NCc1ccc(F)cc1,2.38%
11,Cn1c2ccccc2c2cc(/C=C(\NC(=O)c3ccccc3)C(=O)NCC(=O)O)ccc21,60.8% (active)
12,C=CCC1=C/C(=C\c2c(N)n3nc(CC(=O)N4CCOCC4)sc3nc2=O)C=C(OC)C1=O,72.5% (active)
13,Cc1ccccc1-n1nc(C)c2cc(C(=O)NC3CC3)sc21,-0.46%
14,Cc1cccc(NC(=O)C2CC(=O)OC23CCCC3)c1 (stereo not given),-1.93%
15,CCN(C(=O)Cc1c(C(=O)O)n(CC)c2ccccc12)c1ccccc1C,-2.24%
16,COc1cc(/C=N\NC(=O)c2nonc2N)c(OC)cc1Br,3.66%
17,CCOc1ccc(NC(=O)CN(C)CC(=O)NC(C)c2ccccc2)cc1OCC (stereo not given),2.1%
18,COc1ccc(Cc2nnc(SCC(=O)N(c3ccccc3)C(C)C)n(N)c2=O)cc1,2.75%
19,O=C(NCc1ccccc1)C1=C[C@@H](c2ccc(C(F)(F)F)cc2)C[C@@H](OCc2ccc(CO)cc2)O1,4.14%
20,COc1cc(/C=C2/C(=O)NN(c3cccc(Cl)c3)C2=O)cc(Br)c1O,44.4% (active)
21,Cc1cccc(OCC(=O)NCCNC(=O)c2cccnc2)c1,0.16%
22,Cc1ccc(OCCNC(=O)c2cccc(S(=O)(=O)N3CCN(Cc4ccccc4)CC3)c2)cc1,-1.93%
23,C=CCSc1nnc(Cn2c(=O)sc3ccccc32)n1C,7.9%

row,Compound,inhibition
1,CN1/C(=c2/s/c(=C3/C(=O)N(c4ccccc4)NC3=Nc3ccccc3)n(C)c2=O)C(C)(C)c2ccccc21,41.7% (active)
2,O=C(Nc1cc2c3c(c1)C1CCCC1CN3CC1CCCC21)c1ccc([N+](=O)[O-])cc1 (stereo not given),-4.37%
3,C#CCOCCOCCOCCNc1nc(N2CCOCC2)nc(N2CCN(C(=O)[C@H](Cc3ccc(O)cc3)n3cc(CCO)nn3)CC2)n1,-2.16%
4,O=C1NC2(CCCCC2)N=C1c1ccccc1,-2.27%
5,CCOC(=O)N1CCN(S(=O)(=O)N2CCCC(C(=O)NCCCN3CCC(C)CC3)C2)CC1 (stereo not given),2.45%
6,CC(=O)NS(=O)(=O)c1ccc(NC(=O)/C=C/c2ccccc2Cl)cc1,4.02%
7,COc1ccc(NC(=O)C2CCC(CNc3c(N4CCCCC4)c(=O)c3=O)CC2)c(OC)c1 (stereo not given),1.79%
8,CCOC(=O)C1(Cc2cccc(OC)c2)CCN(C(C)CC(C)(C)O)CC1 (stereo not given),0.5%
9,O=C(COc1ccc([N+](=O)[O-])cc1)Nc1ccc(N2CCCC2)cc1,45.2% (active)
10,CC1CCCN(C(=O)Cn2c(=O)oc3cc(S(=O)(=O)N4CCCCC4C)ccc32)C1 (stereo not given),-0.78%
11,O=C1CC(c2c(F)cccc2Cl)C(n2cncn2)C(O)=C1C1NCCc2ccccc21 (stereo not given),-3.94%
12,COc1cc(N2CCCC2)c(OC)cc1/C=C(/C#N)c1cccc(Br)c1,40.3% (active)
13,Cc1noc(C)c1S(=O)(=O)N(C)C[C@H]1Oc2ccc(NC(=O)C3CCCCC3)cc2C(=O)N([C@H](C)CO)C[C@@H]1C,-5.26%
14,C=CCc1ccc(OCCOc2cccc(/C=N/n3cnnc3)c2)c(OC)c1,0.99%
15,O=C(NCc1cccs1)c1ccc(Br)o1,-0.05%
16,COc1ccc2c(c1)c(=Cc1ccc(N(C)C)cc1)c1cc(-c3ccccc3)[n+](C)n12,61.6% (active)
17,O=c1c2ccccc2c(-c2ccccc2)nn1-c1ccccn1,0.93%
18,O=C(C1CCN(C2CCN(Cc3ccc4cc(F)ccc4n3)CC2)CC1)N1CCCC1,1%
19,COc1ccc(-n2nnc3c(=O)n(CC(=O)N4CCC(Cc5ccccc5)CC4)cnc32)cc1,-0.9%
20,Cc1nn(C)c(Cl)c1CN1CCC(Oc2ccc(C(=O)N3CCCC3)cc2)CC1,-0.97%
21,CCC(=O)Nc1ccc2nn(-c3ccc(F)cc3)nc2c1,-3.58%
22,COc1ccc(N2CCN(C(=O)CNS(=O)(=O)c3ccc(C)c(C)c3)CC2)cc1,-4.8%
23,COc1cccc(NC(=O)CN(C)C(=O)c2ccccc2CCc2ccccc2)c1,4.75%

row,Compound,inhibition
1,O=C1Nc2cc(C(=O)N3CCN(c4ccc(F)cc4)CC3)ccc2NC1CSCc1cccc(F)c1 (stereo not given),51.2% (active)
2,Cc1ccc2nc(-c3ccncc3)cc(C(=O)Nc3ccc(OC(F)F)cc3)c2c1,42% (active)
3,O=C(CNC(=O)c1ccccc1F)c1ccc(Br)cc1,3.53%
4,CCSc1nc(C)c(CCOc2cccc(C)c2)c(=O)[nH]1,-18.6%
5,O=C(Cc1coc2ccc3ccccc3c12)NCc1cccs1,-8.34%
6,Cc1cccc(N2CCN(C(=O)/C=C/c3ccco3)CC2)c1C,-6.8%
7,CC(C)Cn1c(N)c(C(=O)NCc2cccs2)c2nc3ccccc3nc21,36% (active)
8,NC(=O)c1c(NC(=O)CSc2nnc(-c3ccco3)n2N)sc2c1CCCC2,10.7%
9,Cn1ccnc1-c1nnn(-c2ccc(F)cc2)n1,-1.15%
10,CCn1c(SCC(=O)Nc2ccc(Br)cc2)nc2sc3c(c2c1=O)CCN(C)C3,3.55%
11,COc1ccc(C(c2nnnn2C2CCCC2)N2CCN(C/C=C/c3ccccc3)CC2)cc1 (stereo not given),-3.45%
12,Cc1cccc(NS(=O)(=O)c2cccc(C(=O)NNC(=O)c3ccccc3O)c2)c1,-6.82%
13,Cc1ccn(CCC(=O)N2c3ccccc3CC2C)n1 (stereo not given),0.86%
14,C/C(=N\N=C(N)N)c1ccc(Cl)cc1,-1.16%
15,CCc1nn(CCCN2CCN(c3cccc(Cl)c3)CC2)c(=O)n1CCOc1ccccc1,-4.47% and -2.79%
16,Cc1cc(Br)cn2c(Cc3cccc(F)c3)c(-c3cccc(Br)c3)nc12,1.9%
17,Cn1ccc(=Nc2ccc(NC(=O)c3ccc(N=c4ccn(C)c5ccc([N+](=O)[O-])cc45)cc3)cc2)cc1,114% (active)
18,C=CCN(c1ccc(Cl)cc1)S(=O)(=O)c1cccc(C(=O)OCC(=O)N(C)C)c1,-4.63%
19,Cc1nc([N+](=O)[O-])cn1CC(=O)Nc1ccc2c(c1)OCO2,-0.35%
20,CCC(C)N1C(=O)S/C(=C/c2ccc(Sc3nc4ccccc4[nH]3)o2)C1=O (stereo not given),4.54%
21,CCCNC(=O)C1(C)CCCN(Cc2cccc(C(F)(F)F)c2)C1 (stereo not given),1.08%
